Bioassay records (PubChem)
Most compounds without a hit are left out; they make up all but 1% or so of the library.
CTSL1 counter – Fasciola hepatica cathepsin L1 inhibitors, primary screen, counter-screen for PFM18AAP inhibitor project, biochemical, QFRET, fluorogenic peptide substrate; recombinant F. hepatica cathepsin L1, Z-Leu-Arg-MCA fluorescence; inhibition, % at 5.96 µM; hit rate 0.49% among 300,000; AID 1906, 2009;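 active = inhibition above the mean of all tested compounds plus 3 SD, set per screening campaign, cut at about 17% in these data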
Hep lipid drop – inhibitors of hepatocyte lipid droplet formation, primary screen, imaging, high-throughput imaging, BODIPY stain; hit rate 0.4% among 240,000; AID 1656, 2009; AML12 mouse hepatocytes, oleate lipid droplets; inhibition, % at 6.5 µM;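 active = lipid droplet intensity inhibited by at least 50%, with more than 500 cells counted; inconclusive = wells with under 300 cells, treated as cytotoxic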
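Technique: fluorescence imaging, 20x objective, two fields per well / Assay system: AML12 hepatocytes (mouse) / Measure: % inhibition of lipid droplet signal / Doses: 6.5 µM single-point dosing / Incubation: overnight exposure / Reagent: 100 µM oleic acid challenge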
Arr AP2 block – inhibitors of beta-arrestin/AP2 binding, primary screen, biochemical, GPCR trafficking, flow cytometry. inhibition, % at 10 µM. beta-arrestin 1 C-terminal peptide binding to AP2 beta2-adaptin appendage (human). FITC-arrestin peptide / GST-AP2 beads; AP2 beta2 appendage carries R879A mutation. AID 504490, 2011. hit rate 0.31% among 340,000;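 active = inhibition above a set limit, near 3 SD of compounds lacking own fluorescence, cut at about 54% in these data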
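system = GST-tagged AP2 beta2-adaptin appendage (R879A) on 4 µm glutathione beads | reagent = FITC-labelled arrestin peptide probe, 50 nM final | schedule = compound with beads 12 min RT, then probe 1 h RT | signal = HyperCyt-sampled flow cytometry, FL1 channel, ex 488/em 535 nm | read-out = percent response from loss of bead-bound FITC fluorescence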
pCIP destab – p/CIP-EGFP fusion destabilizers, primary screen, fluorescence, F442A cells; 16 h; decrease of EGFP signal, % at 10 µM; hit rate 0.01% among 290,000;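 active = EGFP signal decrease of at least 30% at 10 µM or well 3 SD below plate mean, unless failing retest; inactive = the rest, including hits failing retest or dose response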
Target sequence (Q05BA5 1-1403): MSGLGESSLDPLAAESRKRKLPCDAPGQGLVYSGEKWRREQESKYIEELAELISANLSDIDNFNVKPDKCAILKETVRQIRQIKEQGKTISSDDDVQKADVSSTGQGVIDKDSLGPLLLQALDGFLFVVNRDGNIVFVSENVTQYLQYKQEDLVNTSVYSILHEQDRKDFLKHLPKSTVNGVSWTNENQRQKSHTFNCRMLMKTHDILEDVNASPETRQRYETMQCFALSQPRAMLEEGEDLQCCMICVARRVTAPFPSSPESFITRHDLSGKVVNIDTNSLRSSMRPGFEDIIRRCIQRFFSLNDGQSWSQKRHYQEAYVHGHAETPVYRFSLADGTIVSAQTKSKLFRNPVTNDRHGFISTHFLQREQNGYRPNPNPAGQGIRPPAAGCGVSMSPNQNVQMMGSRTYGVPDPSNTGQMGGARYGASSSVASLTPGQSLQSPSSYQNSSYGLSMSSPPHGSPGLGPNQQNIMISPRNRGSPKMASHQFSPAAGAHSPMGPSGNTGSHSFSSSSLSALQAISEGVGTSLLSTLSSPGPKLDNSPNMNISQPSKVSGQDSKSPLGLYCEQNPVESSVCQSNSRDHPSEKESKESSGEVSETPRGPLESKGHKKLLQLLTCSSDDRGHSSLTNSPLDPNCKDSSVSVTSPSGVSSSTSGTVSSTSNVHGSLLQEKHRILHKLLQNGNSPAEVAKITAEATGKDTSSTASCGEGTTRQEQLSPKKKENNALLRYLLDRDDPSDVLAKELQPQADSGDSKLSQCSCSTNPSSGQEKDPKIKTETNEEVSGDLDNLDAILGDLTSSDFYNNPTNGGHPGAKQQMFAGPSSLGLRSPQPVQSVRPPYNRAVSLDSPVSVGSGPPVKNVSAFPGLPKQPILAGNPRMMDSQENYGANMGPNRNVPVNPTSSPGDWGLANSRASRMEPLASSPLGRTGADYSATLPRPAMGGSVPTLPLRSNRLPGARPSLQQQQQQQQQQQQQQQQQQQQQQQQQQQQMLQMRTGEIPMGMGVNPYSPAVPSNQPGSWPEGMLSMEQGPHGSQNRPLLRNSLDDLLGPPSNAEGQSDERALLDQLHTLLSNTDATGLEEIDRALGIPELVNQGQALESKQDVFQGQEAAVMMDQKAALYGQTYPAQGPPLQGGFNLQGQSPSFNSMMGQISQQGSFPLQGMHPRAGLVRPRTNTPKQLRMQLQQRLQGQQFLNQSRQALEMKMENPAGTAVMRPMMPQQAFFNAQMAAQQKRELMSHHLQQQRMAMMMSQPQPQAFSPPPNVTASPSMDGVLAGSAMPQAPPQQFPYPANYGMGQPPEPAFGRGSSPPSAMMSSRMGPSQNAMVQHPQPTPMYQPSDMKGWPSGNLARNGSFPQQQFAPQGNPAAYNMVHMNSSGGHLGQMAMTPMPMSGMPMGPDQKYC
Hits are given with their value; 0 = inactive; ? = inconclusive; - = no result given.

SMILES | CTSL1 counter | Hep lipid drop | Arr AP2 block | pCIP destab
COCCCNC(=O)c1ccc2c3c(onc13)-c1ccccc1C2=O | 21.7 | 0 | 0 | 0
O=C(CCl)Nc1ccccc1C(=O)Nc1ccc2c(c1)OCO2 | 21 | 0 | 0 | 0
CC(=O)c1c(C(C)=O)c(C)n(-c2cccc([N+](=O)[O-])c2)c1C | 0 | 0 | 0 | 0
COC(=O)C1Cc2ccccc2CN1C(=O)CCl (stereo not drawn) | 48 | 0 | 0 | 0
COC1OC2COC(c3ccccc3)OC2C(O)C1NC(=O)c1ccccc1 (stereo not drawn) | - | - | 0 | -
Cn1c(=O)c2cc(NC(=O)c3ccccc3Cl)c(=O)oc2n(C)c1=O | 27.0 | - | 0 | 0
COCCOC(=O)C1=C(C)NC(=O)NC1c1ccc(-c2ccc(F)cc2)o1 (stereo not drawn) | 0 | 0 | 0 | 0
CNC(=S)N1CCc2cc(OC)c(OC)cc2C1COc1ccc(OC)cc1 (stereo not drawn) | 0 | 0 | 0 | 0
OCCCNc1nc(-c2ccc(Cl)cc2)nc2ccccc12 | 0 | 0 | 0 | 0
Cc1ccc(C(=O)C2=C(O)C(=O)N(Cc3cccnc3)C2c2cccc(Oc3ccccc3)c2)o1 (stereo not drawn) | 0 | 0 | - | 0
CC(=O)NC(CC(=O)Nc1cccc(S(=O)(=O)N2CCCCC2)c1)c1ccccc1 (stereo not drawn) | 0 | 0 | 0 | 0
O=C1c2ccccc2C(=O)c2c1oc(C(F)(F)F)c2C(=O)c1ccccc1 | 25.7 | - | 0 | 0
CCC(=O)N(CCC(c1ccco1)C(C)C)Cc1ccccc1 (stereo not drawn) | 30 | 0 | 0 | 0
COc1ccc(Cl)cc1NC(=O)CCc1ccccc1 | 0 | 0 | 0 | 0
Cc1ccc(Nc2nc(N)nc(CC#N)n2)cc1 | 0 | 0 | 0 | 0
O=C1Nc2ccccc2C12OCC1(CO2)COC2(OC1)C(=O)Nc1ccccc12 (stereo not drawn) | 27.7 | 0 | 0 | 0
CCCn1cnc2c(c1=O)c1nc3ccccc3nc1n2CCc1ccccc1 | 0 | - | 0 | 0
CCCN(CCC)c1nc(N(CCC)CCC)[nH]c(=O)n1 | 0 | 0 | 0 | 0
COc1cc(F)c(C2=CC(=O)C[C@H](c3ccc(F)cc3)C2)cc1F | - | - | 0 | -
C=CCn1c(SCC(=O)N2CCOCC2)nc2ccccc2c1=O | 0 | 0 | 0 | 0
COc1ccc(S(=O)(=O)N2CCC(C(=O)NCCN3CCOCC3)CC2)cc1OC | 0 | 0 | 0 | 0
O=C(CSc1ncn[nH]1)N1CCOCC1 | 60 | 0 | 0 | 0
COc1ccc(S(=O)(=O)Oc2cc(C(=S)N3CCOCC3)ccc2OC)cc1 | - | 0 | 0 | 0
CCc1ccccc1NC(=O)Nc1ccc(F)cc1 | 0 | 0 | 0 | 0
CC(C)c1ccc(NC(=S)NC2CCN(Cc3ccccc3)CC2)cc1 | 0 | 0 | 0 | 0
SMILES | CTSL1 counter | Hep lipid drop | Arr AP2 block | pCIP destab
O=C(Nc1cccc(S(=O)(=O)NCc2ccco2)c1)c1cccc(Cl)c1 | - | - | 0 | -
CCN1CCN(C2=C(NS(=O)(=O)c3ccc(Br)cc3)C(=O)c3ccccc3C2=O)CC1 | 20.2 | 0 | 0 | 0
O=C(NCCN1CCOCC1)c1ccc(Cl)cc1O | 0 | 0 | 0 | 0
CCc1cccc2c(C(=O)CCl)c[nH]c12 | 35 | 0 | 0 | 0
CC(=O)N1CC=CC1(CC(C)C)C(=O)NCc1cc(F)cc(C(F)(F)F)c1 (stereo not drawn) | 55 | 0 | 0 | 0
COc1cc(NC(=O)COC(=O)/C=C/c2c(C)nn(-c3ccc(F)cc3)c2Cl)cc(OC)c1 | 0 | 0 | 0 | 0
COc1cc2c(cc1NC(=O)COC(=O)[C@@H](NS(=O)(=O)c1ccccc1)C(C)C)oc1ccccc12 | 0 | 0 | 0 | 0
COc1n[nH]c(C(=O)Nc2cc(Cl)ccc2Cl)c1[N+](=O)[O-] | 0 | 0 | 0 | 0
COc1ccc(NC(=O)c2oc3ccccc3c2NC(=O)C2CC2)cc1OC | 0 | 0 | 0 | 0
CCN1CCN(C2=C(NS(=O)(=O)c3ccccc3)C(=O)c3ccccc3C2=O)CC1 | 0 | 0 | 0 | 0
Cc1cc(/C=N/NC(N)=S)c(C)n1-c1ccc(Br)cc1 | 42 | 0 | 0 | 0
Cc1nc2sc3c(c2c(=O)n1NC(=O)CCBr)CCCC3 | 0 | 0 | 61.8 | 0
COc1ccc(-n2nc3c(N4CCC(C(=O)N5CCCCCC5)CC4)nnc(C)c3c2C)cc1 | 28 | 0 | 0 | 0
O=C(NCc1ccco1)C(Cc1ccccc1)N1C(=O)C2C3C=CC(C3)C2C1=O (stereo not drawn) | 20.2 | 0 | 0 | 0
COc1ccccc1NS(=O)(=O)c1cccc(C(=O)N/N=C/c2c(C)nn(-c3ccccc3)c2N2CCCC2)c1 | 0 | 0 | 0 | 0
COc1ccc(Br)cc1/C=N/NC(=O)Cn1nnnc1N | 0 | 0 | 0 | 0
CCC1Oc2ccc(C)cc2N(CC(=O)N(Cc2ccc(C)o2)C2CCCC2)C1=O (stereo not drawn) | 28.0 | 0 | 0 | 0
CCC(Oc1ccc2c(c1)C(=O)CC(C)(C)O2)C(=O)NCCN1CCCCCC1 (stereo not drawn) | 37 | 0 | 0 | 0
O=C(CCNC(=O)C1CCN(S(=O)(=O)c2ccccc2)CC1)NCc1cccc(Cl)c1 | 0 | 0 | 0 | 0
COc1ccc(C2C(O)C(c3c[nH]c4ccccc34)=NN2C(=O)CCl)cc1 (stereo not drawn) | 43 | 0 | 0 | 0
Cc1ccc2c(c1)-c1c(cnn1CC(=O)N(CCC#N)c1ccccc1)CO2 | 47.0 | - | 0 | 0
CC(=O)Nc1ccc(NC(=O)Cn2nc(C(=O)Nc3ccc(C)cc3)ccc2=O)cc1 | 46.9 | 0 | 0 | 0
COc1ccc(CSCC(=O)Nc2ccc(S(=O)(=O)N3CCCCCC3)cc2)cc1 | 0 | 0 | 0 | 0
Cc1ccc(/C=C2\SC(=S)N(CC3CCCO3)C2=O)o1 (stereo not drawn) | 0 | 0 | 0 | 0
COc1cc2c(cc1NC(=O)CCC(=O)O)oc1ccccc12 | 0 | 0 | 0 | 0
SMILES | CTSL1 counter | Hep lipid drop | Arr AP2 block | pCIP destab
CCc1cc(C(=O)NNC(=O)CCl)sc1C | 90 | 0 | 0 | 0
O=C(CSc1ccccc1)N1CCN(c2ccc(F)cc2)CC1 | 17.4 | - | 0 | -
C#CC[N+]1(CC#Cc2ccc(C)cc2)CCCCC1 | 0 | 0 | 0 | 0
Cc1ccc2c(c1)-c1c(cnn1CC(=O)NC(C)CCc1ccco1)CO2 (stereo not drawn) | 0 | 0 | 0 | 0
Cc1nn(C(=O)CCC(=O)NCc2ccccc2Cl)c2ccccc12 | 19.5 | 0 | 0 | 0
COc1ccc(N=Cc2nc(-c3ccccc3)oc2OC(C)=O)cc1 | 20.5 | 0 | 0 | 0
CCOc1cc(NC(=O)CCl)c(OCC)cc1NC(=O)CCl | 88 | 0 | 0 | 0
O=C(CSc1ncn[nH]1)N/N=C/c1ccc(C(F)(F)F)cc1 | 0 | 0 | 0 | 0
Cc1ccc(C)n1-c1ccc(C(=O)NN)s1 | 20.8 | 0 | 0 | 0
Cc1ccc(NC2=C(Cl)C(=O)OC2OC(=O)c2ccco2)cc1 (stereo not drawn) | 81.0 | 0 | 0 | 0
Cc1ccc2c(c1)-c1c(cnn1CC(=O)N(Cc1ccco1)C1CCCCC1)CO2 | 29.0 | 0 | 0 | 0
